Assay results as given in ChEMBL document CHEMBL1949600, “Lipophilic hydroxytyrosol esters: fatty acid conjugates for potential topical administration” (J Nat Prod, 2011).

Tests used:
[1] = Percutaneous permeability through human SCE membrane in Franz diffusion cell after 12 hrs by UV-Vis spectrophotometry relative to hydroxytyrosol; format: ADME
Procedure, shortened: (§1)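 Franz cells (0.75 cm² area, 4.75 mL receptor) with human stratum corneum/viable epidermis from fresh abdominal surgical skin, used within 24 h of removal. Non-occlusive, 36 ± 1 °C. Receptor sampled hourly up to 12 h, each sample replaced with fresh phase. UV-vis at each compound's λmax against calibration (0.5–25 μg/mL in EtOH). At least three cells, triplicate, mean ± SD.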

[2] = Octanol-water partition coefficient, log Kow of the compound by HPLC analysis; format: physicochemical; conditions: read-out: log KOW
Procedure, shortened: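 Reversed-phase HPLC method for log Kow, calibrated with reference standards of known log Kow. Naphthalene (log Kow 3.3) was the most lipophilic standard. Compounds too lipophilic to be resolved were assigned a log Kow above 3.3.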

[3] = Percutaneous permeability through human SCE membrane in Franz diffusion cell after 12 hrs by UV-Vis spectrophotometry; format: ADME; procedure, shortened: as §1

| SMILES | fold change (FC) [1] | logP [2] | permeability [3] |
| --- | --- | --- | --- |
| CCCCCCCC/C=C\CCCCCCCC(=O)OCCc1ccc(O)c(O)c1 | 3.6 | > 3.3 |  |
| CCCCCCCC/C=C/CCCCCCCC(=O)OCCc1ccc(O)c(O)c1 |  | > 3.3 |  |
| CCCCC/C=C\C/C=C\CCCCCCCC(=O)OCCc1ccc(O)c(O)c1 | 2.2 | > 3.3 | 60.52% |
| CCCC(=O)OCCc1ccc(O)c(O)c1 [HYDROXYTYROSOL BUTANOATE] | 1.8 | 1.64 |  |
| CCCCCCCCCC(=O)OCCc1ccc(O)c(O)c1 [HYDROXYTYROSOL DECANOATE] | 2.2 | > 3.3 | 64.18% |
| CCCCCCCCCCCCCCCC(=O)OCCc1ccc(O)c(O)c1 [HYDROXYTYROSOL PALMITATE] | 1.7 | > 3.3 |  |
| CCCCCCCCCCCCCCCCCC(=O)OCCc1ccc(O)c(O)c1 [HYDROXYTYROSOL STERATE] | 1.7 | > 3.3 |  |
| OCCc1ccc(O)c(O)c1 [HYDROXYTYROSOL] |  | 0.809 |  |
